Each block holds one molecule with its values, some of them ahead of it. Activity calls are given as the source filed them. No cut-off for these calls is given here.
Tests used:
[1] = Inhibition of alpha-L-fucosidase
Method in brief: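 Bovine epididymis alpha-L-fucosidase at pH 5.5 with the matching p-nitrophenyl glycoside as substrate. The reaction was stopped with 400 mM Na2CO3, and released p-nitrophenol was read at 400 nm.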

[2] = Inhibition of bovine liver beta-galactosidase; set-up: species or system Bos taurus
Method in brief: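 Bovine liver beta-galactosidase at pH 6.8 with the matching p-nitrophenyl glycoside substrate. Stopped by adding 400 mM Na2CO3; released p-nitrophenol was measured at 400 nm.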

Prunus dulcis = test: (§1) Inhibition of almond beta-glucosidase
Method in brief: (§2)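 The substrate was the matching p-nitrophenyl glycoside. Reactions were terminated with 400 mM Na2CO3, and liberated p-nitrophenol was measured spectrophotometrically at 400 nm.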

[3] = as §1; set-up: species or system Prunus dulcis; method in brief: as §2
[4] = biological target: T1, Sucrase-isomaltase, intestinal (Rattus norvegicus, UniProt P23739); test: Inhibition of rat intestinal isomaltase
Method in brief: (§3)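 Enzyme source was brush border membranes prepared from rat small intestine, assayed at pH 5.8 with sucrose (sucrase) or isomaltose (isomaltase) as substrate. Released D-glucose was quantified colorimetrically with a glucose test kit.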

[5] = biological target: T1, Sucrase-isomaltase, intestinal; test: Inhibition of rat intestinal sucrase; method in brief: as §3

T1 sequence (P23739 1-1013 limits assumed): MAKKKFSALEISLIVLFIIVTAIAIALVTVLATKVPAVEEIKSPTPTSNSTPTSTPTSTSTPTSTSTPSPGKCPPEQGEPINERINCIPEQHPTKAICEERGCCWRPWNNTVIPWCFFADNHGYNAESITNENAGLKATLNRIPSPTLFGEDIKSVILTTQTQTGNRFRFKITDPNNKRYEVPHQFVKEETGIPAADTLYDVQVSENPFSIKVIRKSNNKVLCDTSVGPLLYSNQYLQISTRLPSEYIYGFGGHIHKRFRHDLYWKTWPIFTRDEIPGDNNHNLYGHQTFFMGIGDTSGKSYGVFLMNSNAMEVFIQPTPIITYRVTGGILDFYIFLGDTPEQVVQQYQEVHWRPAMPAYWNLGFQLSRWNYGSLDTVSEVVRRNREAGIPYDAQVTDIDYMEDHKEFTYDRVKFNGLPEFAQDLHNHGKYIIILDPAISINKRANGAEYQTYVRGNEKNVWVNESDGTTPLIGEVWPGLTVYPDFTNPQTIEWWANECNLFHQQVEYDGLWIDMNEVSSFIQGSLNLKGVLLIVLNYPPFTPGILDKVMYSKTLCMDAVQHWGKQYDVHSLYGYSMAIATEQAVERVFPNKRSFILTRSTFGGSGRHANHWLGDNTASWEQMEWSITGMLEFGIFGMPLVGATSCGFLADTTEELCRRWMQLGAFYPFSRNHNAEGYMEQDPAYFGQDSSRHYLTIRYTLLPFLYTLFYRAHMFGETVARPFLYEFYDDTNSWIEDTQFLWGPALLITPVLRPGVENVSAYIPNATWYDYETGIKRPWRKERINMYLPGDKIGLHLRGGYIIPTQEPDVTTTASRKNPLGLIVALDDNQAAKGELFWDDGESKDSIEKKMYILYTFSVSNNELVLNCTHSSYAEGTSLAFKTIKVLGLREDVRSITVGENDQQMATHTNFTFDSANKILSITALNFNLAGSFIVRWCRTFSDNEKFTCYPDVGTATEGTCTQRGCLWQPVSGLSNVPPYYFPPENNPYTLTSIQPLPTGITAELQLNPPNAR
T1 sequence (P23739 1014-1841 limits assumed): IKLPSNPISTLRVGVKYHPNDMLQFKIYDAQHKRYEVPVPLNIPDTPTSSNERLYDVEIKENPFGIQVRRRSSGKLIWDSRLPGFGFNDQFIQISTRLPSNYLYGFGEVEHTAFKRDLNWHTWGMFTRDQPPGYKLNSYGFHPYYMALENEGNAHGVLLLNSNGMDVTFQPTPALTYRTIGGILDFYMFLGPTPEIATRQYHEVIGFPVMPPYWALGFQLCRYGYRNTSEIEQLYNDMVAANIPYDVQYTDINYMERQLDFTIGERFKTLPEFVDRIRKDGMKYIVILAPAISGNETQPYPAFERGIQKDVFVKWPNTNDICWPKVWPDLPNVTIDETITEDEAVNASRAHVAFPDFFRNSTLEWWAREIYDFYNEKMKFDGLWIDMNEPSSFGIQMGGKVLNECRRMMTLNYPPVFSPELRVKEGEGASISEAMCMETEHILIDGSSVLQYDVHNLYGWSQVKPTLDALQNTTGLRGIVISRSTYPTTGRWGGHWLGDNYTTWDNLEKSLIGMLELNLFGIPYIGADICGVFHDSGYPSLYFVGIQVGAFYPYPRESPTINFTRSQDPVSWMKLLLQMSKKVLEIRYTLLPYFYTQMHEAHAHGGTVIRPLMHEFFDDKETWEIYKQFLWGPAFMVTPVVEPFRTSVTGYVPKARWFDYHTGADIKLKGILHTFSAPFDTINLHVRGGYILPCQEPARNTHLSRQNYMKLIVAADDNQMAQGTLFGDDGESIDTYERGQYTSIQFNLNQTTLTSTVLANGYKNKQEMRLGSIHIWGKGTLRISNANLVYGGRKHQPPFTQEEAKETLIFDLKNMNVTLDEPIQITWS

Structure (SMILES): OC[C@H]1O[C@H](OC[C@H]2NC[C@@H](O)[C@@H](O)[C@@H]2O)[C@H](O)[C@@H](O)[C@@H]1O
Ki [1]: 19 µM

Structure (SMILES): C[C@@H]1O[C@@H](O[C@@H]2CN[C@H](CO)[C@@H](O)[C@@H]2O)[C@H](O)[C@H](O)[C@H]1O
Ki [1]: 0.06 µM

Structure (SMILES): OC[C@@H]1N[C@H](CO)[C@@H](O)[C@@H]1O
IC50 [3]: 320 µM
IC50 [4]: 1000 µM
IC50 [5]: 1000 µM

Structure (SMILES): OC[C@H]1N[C@H](CO)[C@@H](O)[C@H]1O
IC50 [2]: 3.3 µM
IC50 [3]: 7.8 µM

More lines, now with the values ahead:

Activity [1]: inactive
Structure (SMILES): OC[C@H]1NC[C@@H](O[C@H]2O[C@H](CO)[C@H](O)[C@H](O)[C@H]2O)[C@@H](O)[C@@H]1O

Activity [1]: inactive
Structure (SMILES): OC[C@H]1NC[C@@H](O)[C@@H](O)[C@@H]1O[C@@H]1O[C@H](CO)[C@@H](O)[C@H](O)[C@H]1O

Activity [1]: inactive
Structure (SMILES): OC[C@H]1NC[C@@H](O)[C@@H](O[C@@H]2O[C@H](CO)[C@@H](O)[C@H](O)[C@H]2O)[C@@H]1O

IC50 [2]: 270 µM
Activity (Prunus dulcis): inactive
Structure (SMILES): OC[C@H]1N[C@H](CO)[C@@H](O[C@@H]2O[C@H](CO)[C@@H](O)[C@H](O)[C@H]2O)[C@@H]1O

Activity [1]: inactive
Structure (SMILES): OC[C@H]1NC[C@@H](O[C@@H]2O[C@H](CO)[C@@H](O)[C@H](O)[C@H]2O)[C@@H](O)[C@@H]1O
